Screening results as filed in PubChem.
This is a sample that favours compounds with a hit; in the whole collection about 2.2% have one here.
Scp1 inh – blocks human Scp-1 phosphatase activity; Q9GZU7; Recombinant Scp1, phosphopeptide, malachite green phosphate absorbance; inhibition, % at 20 µM; actives 0.88% (n = 340,000); AID 493091;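 active means inhibition above about 50% at 20 µM, limit read from the data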
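Incubation: 45 min enzyme reaction at room temperature / System: truncated SCP-1 phosphatase (76-261aa) / Reagent: Phospho 17-mer peptide substrate / Buffer or medium: Acidic Tris acetate buffer with magnesium and detergent / Signal: absorbance at 630 nm / Doses: one concentration, 20 µM, with 1.0% DMSO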
DNMT1 block – blocks human DNA methyltransferase DNMT1 | P26358 | DNMT1 molecular beacon, Hinp1I cleavage, fluorescence | inhibition (reported as % activation of signal), % at 10 µM | actives 0.83% (n = 360,000) | AID 588458; in the data active means inhibition above about 50%
GRK2 inh – inhibitors of human GRK2 displacing RNA aptamer | bead flow cytometry, FAM-aptamer displacement from GRK2 | actives 0.59% (n = 330,000) | inhibition of aptamer binding, % at 10 µM;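 active means inhibition of aptamer binding above 40%, roughly 3 SD of noise, on plates passing a quality check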;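 further: median bead fluorescence of bound FAM aptamer so fluorescent compounds give negative values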
SUMO1 PPI mod – SUMO1-SIM interaction modulation | P63165 | SUMO1 binding to a labelled peptide, TR-FRET, 1 h | inhibition, % at 20 µM | actives 0.33% (n = 360,000); in the data active means inhibition above about 37%
Target sequence (P63165 whole entry, looked up): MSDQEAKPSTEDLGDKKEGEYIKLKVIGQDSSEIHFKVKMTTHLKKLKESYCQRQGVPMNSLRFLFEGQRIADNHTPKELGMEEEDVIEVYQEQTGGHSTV
LMPTP inh – blocks human LMPTP phosphatase. inhibition, % at 20 µM. P24666. actives 0.22% (n = 360,000). AID 651560. recombinant LMPTP-A, OMFP fluorogenic substrate, fluorescence intensity;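 active means compounds that cut the enzyme signal by at least half of the control window in the single-dose screen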
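Test system: LMPTP-A phosphatase enzyme; input: 0.625 nM LMPTP-A final; reagent: OMFP substrate, 400 µM final; compound dosing: 20 µM single dose, 3% DMSO; incubation: 50 min dark incubation at room temperature; measured by: endpoint fluorescence intensity from OMFP dephosphorylation; measure: % inhibition relative to no-enzyme and uninhibited control wells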
STEP inh – blocks human striatal-enriched tyrosine phosphatase. P54829. recombinant STEP, OMFP fluorogenic substrate, fluorescence. inhibition, % at 20 µM. actives 0.25% (n = 360,000). AID 588621;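 active means inhibition at 20 µM, scaled per plate between control wells, above about 37%, limit read from the data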
Target sequence (P54829 whole entry, looked up): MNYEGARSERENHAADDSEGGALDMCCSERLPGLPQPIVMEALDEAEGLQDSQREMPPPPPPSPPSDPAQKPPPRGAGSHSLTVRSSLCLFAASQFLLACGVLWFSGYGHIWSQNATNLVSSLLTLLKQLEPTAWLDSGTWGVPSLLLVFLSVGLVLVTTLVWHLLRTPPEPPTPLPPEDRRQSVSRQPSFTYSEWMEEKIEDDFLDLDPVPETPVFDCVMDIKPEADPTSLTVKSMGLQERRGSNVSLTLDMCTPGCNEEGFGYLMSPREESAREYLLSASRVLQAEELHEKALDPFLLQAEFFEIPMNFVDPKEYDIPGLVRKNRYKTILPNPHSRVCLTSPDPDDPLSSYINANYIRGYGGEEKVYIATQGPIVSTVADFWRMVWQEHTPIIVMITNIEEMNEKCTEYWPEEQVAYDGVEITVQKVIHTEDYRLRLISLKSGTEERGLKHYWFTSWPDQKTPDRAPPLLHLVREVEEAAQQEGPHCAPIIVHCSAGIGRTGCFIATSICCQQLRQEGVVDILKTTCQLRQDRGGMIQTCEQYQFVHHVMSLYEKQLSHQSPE
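medium = Bis-Tris buffer pH 6.0, 2.5 mM DTT, 0.005% Tween 20 | test system = STEP (striatal-enriched tyrosine phosphatase) enzyme, cell-free | measure = normalized % inhibition | compound dosing = 20 µM, 1% DMSO | also added = 25 µM OMFP | schedule = reaction 20 min, ambient temperature | measured by = fluorescence read at 480 nm ex / 540 nm em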
A number is an active result.

For Cc1coc2c1C(=O)C(=O)c1c-2ccc2c(C)cccc12 the results were Scp1 inh inactive, DNMT1 block 95, GRK2 inh inactive, SUMO1 PPI mod inactive, LMPTP inh inactive and STEP inh inactive.
COc1ccc(OCCOC(=O)CCS(=O)(=O)c2ccc(C)cc2)cc1 was read as Scp1 inh inactive, DNMT1 block inactive, GRK2 inh inactive, SUMO1 PPI mod inactive, LMPTP inh inactive and STEP inh inactive.
Screening Cc1ccc(S(=O)(=O)Nc2ccccc2OC(C(=O)OC(C)(C)C)C(=O)OC(C)(C)C)cc1 returned SUMO1 PPI mod inactive and LMPTP inh inactive.
`Cc1cc(C(=O)N/N=C/c2ccc(O)c(O)c2O)c(C)n1-c1ccccc1` gave Scp1 inh inactive, DNMT1 block inactive, SUMO1 PPI mod inactive, LMPTP inh 56 and STEP inh inactive.
`COC(=O)c1ccccc1-c1ccc(/C=C2\C(=O)N(c3ccccc3)N=C2c2ccccc2)o1` gave Scp1 inh inactive, DNMT1 block inactive, GRK2 inh inactive, SUMO1 PPI mod inactive, LMPTP inh inactive and STEP inh inactive.
Screening Cc1ccccc1S(=O)(=O)NC(=O)C1(C)CCN1C(=O)Cc1ccccc1Cl (stereo unspecified) returned DNMT1 block inactive, SUMO1 PPI mod inactive, LMPTP inh inactive and STEP inh inactive.
For CCOc1cc(/C=C2\C(=O)ON=C2C)ccc1OCc1ccccc1 the results were Scp1 inh inactive, DNMT1 block inactive, GRK2 inh inactive, SUMO1 PPI mod 40, LMPTP inh inactive and STEP inh inactive.
Screening Cc1nc2[nH]c(=O)n(O)c(=O)c2s1 returned Scp1 inh inactive, DNMT1 block inactive, SUMO1 PPI mod inactive, LMPTP inh inactive and STEP inh inactive.
CC(=O)Nc1ccc(CNc2nc(NCC3CC3)nc3ccsc23)cc1 was read as DNMT1 block inactive, SUMO1 PPI mod inactive, LMPTP inh 60 and STEP inh inactive.
For CC(CNC(=O)c1cccs1)c1ccc([N+](=O)[O-])cc1 (stereo unspecified) the results were Scp1 inh inactive, DNMT1 block inactive, GRK2 inh inactive, SUMO1 PPI mod 56, LMPTP inh inactive and STEP inh inactive.
For Clc1cccc(Nc2nc(-c3ccncc3)nc3ccccc23)c1 the results were Scp1 inh inactive, DNMT1 block inactive, GRK2 inh inactive, SUMO1 PPI mod 61.2, LMPTP inh inactive and STEP inh inactive.
For O=Cc1cccn1-c1c(C(=O)O)cnn1-c1ccccc1 the results were Scp1 inh inactive, DNMT1 block inactive, GRK2 inh inactive, SUMO1 PPI mod 42, LMPTP inh inactive and STEP inh inactive.
Screening CS(=O)(=O)Nc1ccccc1C(=O)Nc1cc(Cl)cc(Cl)c1 returned Scp1 inh inactive, DNMT1 block inactive, GRK2 inh 99.0, SUMO1 PPI mod inactive, LMPTP inh inactive and STEP inh inactive.
`CCC/C=C/c1ccc(CN2C(C(C)C)C(=O)N(Cc3cn(CC4CCCCC4)nn3)CCS2(=O)=O)cc1` (stereo unspecified) gave DNMT1 block inactive, SUMO1 PPI mod inactive, LMPTP inh inactive and STEP inh inactive.
For Cc1noc(NS(=O)(=O)c2ccc(N/C=C\C(=O)c3ccc(Br)cc3)cc2)c1C the results were Scp1 inh inactive, DNMT1 block inactive, GRK2 inh inactive, SUMO1 PPI mod inactive, LMPTP inh inactive and STEP inh inactive.
For Cc1ncc(CO)c(/C=N/NC(=S)Nc2cccc(Cl)c2)c1O the results were Scp1 inh inactive, DNMT1 block inactive, GRK2 inh inactive, SUMO1 PPI mod inactive, LMPTP inh inactive and STEP inh 64.
COc1ccc2c(c1)Cc1c-2cc(Br)c(N)c1Br was read as DNMT1 block inactive, SUMO1 PPI mod inactive, LMPTP inh inactive and STEP inh inactive.
C[C@@H]1CN([C@H](C)CO)C(=O)c2cc(-c3ccc(C(=O)N(C)C)cc3)cnc2O[C@@H]1CN(C)C(=O)c1cccnc1 was read as DNMT1 block inactive, SUMO1 PPI mod inactive, LMPTP inh inactive and STEP inh inactive.
For C/C(=C\C(=O)OCC(=O)NCc1ccccc1)C(=O)OCC(=O)NCc1ccccc1 the results were Scp1 inh inactive, DNMT1 block inactive, GRK2 inh 80, SUMO1 PPI mod inactive, LMPTP inh inactive and STEP inh inactive.
`O=C(O)Cn1nnc(-c2ccc(OCc3ccccc3Cl)cc2)n1` gave Scp1 inh inactive and GRK2 inh inactive.
For CCn1c(CNC(=O)c2ccccc2F)nnc1SCC(=O)NC1CCCCC1 the results were Scp1 inh inactive, DNMT1 block inactive, GRK2 inh inactive, SUMO1 PPI mod inactive, LMPTP inh inactive and STEP inh inactive.
CCc1nc(N)nc(N)c1-c1ccc(NCCN)c([N+](=O)[O-])c1 was read as Scp1 inh inactive, DNMT1 block inactive, SUMO1 PPI mod inactive and STEP inh inactive.
`CCS(=O)(=O)C1=NN2C(=N)/C(=C\c3ccc(OS(=O)(=O)c4ccccc4)c(OC)c3)C(=O)N=C2S1` gave GRK2 inh 41.0.
Screening OCCNC1=NCCN1 returned Scp1 inh inactive, DNMT1 block inactive, GRK2 inh inactive, SUMO1 PPI mod inactive, LMPTP inh inactive and STEP inh inactive.
Screening CC1(C(=O)NC2CCCC2)CCC(=O)N1CCCn1ccnc1 (stereo unspecified) returned DNMT1 block inactive, SUMO1 PPI mod inactive, LMPTP inh inactive and STEP inh inactive.
O=C(Nc1ccncc1NC(=O)c1cccc([N+](=O)[O-])c1)c1cccc([N+](=O)[O-])c1 was read as Scp1 inh inactive, DNMT1 block inactive, GRK2 inh inactive, SUMO1 PPI mod 75.8, LMPTP inh 54.6 and STEP inh inactive.
For CC(=O)N1CC[n+]2c(-c3ccc(Cl)cc3Cl)csc21 the results were Scp1 inh inactive, DNMT1 block inactive, GRK2 inh 52, SUMO1 PPI mod inactive, LMPTP inh inactive and STEP inh inactive.
For O=C(O)c1cc(N/N=C/c2ccncc2)ccc1Cl the results were Scp1 inh inactive, DNMT1 block inactive, GRK2 inh inactive, SUMO1 PPI mod inactive, LMPTP inh inactive and STEP inh inactive.
O=C(N/N=C\C=C\c1ccc([N+](=O)[O-])o1)c1cccs1 was read as Scp1 inh 57, DNMT1 block 81, GRK2 inh inactive, SUMO1 PPI mod inactive, LMPTP inh inactive and STEP inh inactive.
Screening Cc1cc(C)cc(OCC(=O)Nc2ccc(N3CCCC3)cc2)c1 returned Scp1 inh inactive, DNMT1 block 65, GRK2 inh inactive, SUMO1 PPI mod inactive, LMPTP inh inactive and STEP inh inactive.
